# Assay results collected from several papers.
# TYR: Tyrosinase (TYR, Homo sapiens, UniProt P14679)
# Si: Sucrase-isomaltase, intestinal (Si, Rattus norvegicus, UniProt P23739)
# PIK3C3: Phosphatidylinositol 3-kinase catalytic subunit type 3 (PIK3C3, Homo sapiens, UniProt Q8NEB9)
# NR3C1: Glucocorticoid receptor (NR3C1, Homo sapiens, UniProt P04150)
Compound,target,test,system,conditions,inhibition [%]
Cc1ccc(C(C)C)cc1NC(=O)COC(=O)c1cccc(O)c1,TYR,"enzyme activity, inhibitor",,50 µg/mL,61.2
O=c1c(O[C@@H]2O[C@H](CO)[C@@H](O)[C@H](O)[C@H]2O)c(-c2ccc(O)c(O)c2)oc2cc(O)cc(O)c12,Si,"enzyme activity, inhibitor",,25 µg/mL,21.4
O=C(CSc1nc2nccnc2c(=O)n1CCc1ccccc1)Nc1nccs1,PIK3C3,"enzyme activity, inhibitor",,10 µM,28
COc1cc(Cl)c(C(=O)N[C@@H](CN[C@H]2CC[C@@H](N)CC2)Cc2ccc(C#N)cc2)cc1-c1ccc(CN[C@H](C)c2ccc(C)cc2)o1,"P2Y purinoceptor 2 (P2RY2, Homo sapiens, UniProt P41231)","calcium signal, antagonist",,10 µM,-25
Cc1ccc(C(C)C)cc1NC(=O)COC(=O)/C=C/c1ccc(Cl)cc1,TYR,"enzyme activity, inhibitor",,50 µg/mL,57.4
O=c1c(O[C@@H]2O[C@@H](CO)[C@H](O)[C@H]2O)c(-c2ccc(O)c(O)c2)oc2cc(O)cc(O)c12,Si,"enzyme activity, inhibitor",,50 µg/mL,31.5
Cc1ccc(C(C)C)cc1NC(=O)COC(=O)c1ccc(O)cc1,TYR,"enzyme activity, inhibitor",,50 µg/mL,53.8
CNc1cc(Oc2cc(C(=O)Nc3cc(N4CCN(C)CC4)cc(C(F)(F)F)c3)ccc2C)ncn1,"PAN2-PAN3 deadenylation complex subunit PAN3 (Homo sapiens, UniProt Q58A45)","target engagement in cells, inhibitor, chemoproteomics",Huh-7,1 µM,-39.3
COc1cc(NC(C)=O)c(Cl)cc1C(=O)Nc1nccs1,NR3C1,cell-free assay,,10 µM,11
N#Cc1cc(Cn2c(N3CCCC3)nc3ccccc32)ccc1F,"Alpha-2C adrenergic receptor (ADRA2C, Homo sapiens, UniProt P18825)",ligand displacement,,10 µM,16.1
CCN(CC)c1ccc(C2Nc3ccc(C(=O)c4ccccc4)cc3NC3=C2C(=O)CC(C)(C)C3)cc1 (stereo not drawn),"Prostaglandin E2 receptor EP3 subtype (PTGER3, Homo sapiens, UniProt P43115)","ligand displacement, radioligand",,10 µM,12
Cc1ccc(C(C)C)cc1NC(=O)COC(=O)/C=C/c1ccccc1,TYR,"enzyme activity, inhibitor",,50 µg/mL,82.3
CNC(=O)c1cc(Oc2ccc(NC(=O)Nc3ccc(Cl)c(C(F)(F)F)c3)cc2)ccn1,"Mitogen-activated protein kinase 14 (MAPK14, Homo sapiens, UniProt Q16539, T106M)","enzyme activity, inhibitor",,0.3 µM,59
O=C1N=C(N2CCCCN2)S/C1=C\c1ccc(F)cc1O,"Nociceptin receptor (OPRL1, Homo sapiens, UniProt P41146)","ligand displacement, radioligand",,10 µM,< 10
O=C(Nc1ccc(S(=O)(=O)N2CCC(Cl)CC2)cc1)c1ccc([N+](=O)[O-])o1,"Estrogen receptor (ESR1, Homo sapiens, UniProt P03372)","ligand displacement, radioligand",,10 µM,0
Oc1cccc(Nc2nc(-c3ccc(F)cc3F)cs2)c1,NR3C1,cell-free assay,,10 µM,21.6
CS(=O)(=O)Nc1cccc(-c2csc(NC(=O)CSc3nc4nccnc4c(=O)n3CCc3ccccc3)n2)c1,PIK3C3,"enzyme activity, inhibitor",,10 µM,9
Cc1ccc(C(C)C)cc1NC(=O)COC(=O)/C=C/c1ccccc1O,TYR,"enzyme activity, inhibitor",,50 µg/mL,53.7
CN1CC(Oc2cnc(C#N)cc2-c2ccn3nc(NC(=O)C4CC4)cc3c2)C1,"Eukaryotic translation initiation factor 2-alpha kinase 1 (EIF2AK1, Homo sapiens, UniProt Q9BQI3)","enzyme activity, inhibitor",,1 µM,-8
O=C1OC[C@H]2OC(=O)c3cc(O)c(O)c(O)c3-c3c(O)c(O)c(O)c4c3C(=O)O[C@H]([C@H]3OC(=O)c5c-4c(O)c(O)c(O)c5[C@H]3O)[C@@H]2OC(=O)c2cc(O)c(O)c(O)c2-c2c1cc(O)c(O)c2O,Si,"enzyme activity, inhibitor",,25 µg/mL,25.7
CCN(Cc1ccccc1C(F)(F)F)C(=O)C1CCN(S(=O)(=O)c2ccc3[nH]ncc3c2)CC1,NR3C1,"ligand displacement, radioligand",,10 µM,1
Cc1ccc(Nc2nccc(N(C)c3ccc4c(C)n(C)nc4c3)n2)cc1S(N)(=O)=O,"Abl2 (Mus musculus, UniProt Q4JIM5)","enzyme activity, inhibitor",,0.3 µM,38
CC(CN(C)C)C(Oc1cccc2ccccc12)c1cccs1 (stereo not drawn),"Norepinephrine transporter (Slc6a2, Rattus norvegicus, UniProt Q9WTR4)","ligand displacement, radioligand",,"10 µM, cell membranes",< 70
O=C(c1ccc(F)cc1)N(Cc1ccccc1)C1CCCCC1,"Interleukin-1 receptor type 1 (IL1R1, Homo sapiens, UniProt P14778)",cell-free assay,,10 µM,14
CN(C)C1CCN(CC#Cc2nn(C3CCCC3)c3nc(NCc4ccccc4)ncc23)C1 (stereo not drawn),"Leucine-rich repeat serine/threonine-protein kinase 2 (LRRK2, Homo sapiens, UniProt Q5S007)","enzyme activity, inhibitor, FRET",,1 µM,0
O=C(c1ccc(Cl)cc1)N(Cc1ccccc1)C1CCCCC1,"5-hydroxytryptamine receptor 1A (HTR1A, Homo sapiens, UniProt P08908)","ligand displacement, radioligand",,10 µM,-12.4
CCN(CC)CCNC(=O)c1c(C)[nH]c(/C=C2\C(=O)Nc3ccc(F)cc32)c1C,"Mitogen-activated protein kinase 14 (MAPK14, Homo sapiens, UniProt Q16539)","enzyme activity, inhibitor",,0.3 µM,-11
